The text below walks through data of ChEMBL document CHEMBL2176909, “Kaurenoic acid from Sphagneticola trilobata Inhibits Inflammatory Pain: effect on cytokine production and activation of the NO-cyclic GMP-protein kinase G-ATP-sensitive potassium channel signaling pathway” (J Nat Prod, 2012).

Each structure is given as a SMILES string. Calls of active or inactive are those of the source.

Series [1] deals with Mus musculus. Nature of the series: Gastrointestinal toxicity in Swiss mouse assessed as increase in stomach MPO activity at 2.5 mg/kg, po for 7 days measured over 7 days relative to vehicle-treated control. It counts as organism-based. Set-up: dose 2.5 mg/kg, route oral. The following applies: in vivo, 168 h. In a few lines: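 Mice dosed po daily for 7 days: vehicle (2% DMSO/saline or Tris/HCl pH 8.0), 10 mg/kg, or indomethacin 2.5 mg/kg. Stomach is homogenized in 50 mM phosphate buffer pH 6.0 with 0.5% HTAB. Supernatant is reacted with o-dianisidine/H2O2 and read at 450 nm. Results expressed as neutrophils ×10^4/mg tissue from a neutrophil standard curve. n = 8.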

For series [2], the system named is Mus musculus. Nature of the series: Antihyperalgesic activity in carrageenan-induced mechanical hyperalgesia Swiss mouse model assessed as paw withdrawal latency at 5 mg/kg, ip administered 40 mins prior to challenge by electronic pressure-meter test. It counts as functional, organism-based. Further details: dose 5 mg/kg. In a few lines:
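Male Swiss mice dosed po (1–10 mg/kg, 2% DMSO in saline) 30 min before intraplantar carrageenin (100 μg/paw). Control indomethacin 5 mg/kg ip given 40 min before. Electronic pressure-meter readings at 1, 3 and 5 h, mean of three. Δ withdrawal threshold (g) is the post-stimulus reading minus zero-time. n = 5.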

The test system of series [3] is Mus musculus. Nature of the series: Hepatotoxicity in Swiss mouse assessed as change in plasma ALT level at 2.5 mg/kg, po for 7 days measured over 7 days relative to vehicle-treated control. It counts as toxicity, organism-based. Set-up: dose 2.5 mg/kg, route oral. As to conditions: in vivo, 168 h. In short, it runs like this: (§1)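 Mice dosed po daily for 7 days: vehicle (2% DMSO/saline or Tris/HCl pH 8.0), 10 mg/kg, or indomethacin 2.5 mg/kg. Heparinized blood is drawn under terminal anesthesia, and plasma AST and ALT are measured with a diagnostic kit. n = 8.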

For series [4], the system named is Mus musculus. Nature of the series: Antinociceptive activity in Swiss mouse assessed as inhibition of PBQ-induced writhing at 5 mg/kg, ip administered 30 mins prior to PBQ challenge. Set-up: dose 5 mg/kg. The class given is functional, organism-based.
The subject of series [5] is Mus musculus. Nature of the series: Hepatotoxicity in Swiss mouse assessed as change in plasma AST level at 2.5 mg/kg, po for 7 days measured over 7 days relative to vehicle-treated control. The class given is toxicity, organism-based. Further details: dose 2.5 mg/kg, route oral. As to conditions: in vivo, 168 h. In a few lines:
as §1

The subject of series [6] is Mus musculus. Kind of series: Antinociceptive activity in Swiss mouse assessed as inhibition of acetic acid-induced writhing at 5 mg/kg, ip administered 30 mins prior to acetic acid challenge. The class given is functional, organism-based. Set-up: dose 5 mg/kg.

`COc1ccc2c(c1)c(CC(=O)O)c(C)n2C(=O)c1ccc(Cl)cc1` [INDOMETHACIN]: the Activity entry with Mus musculus [1], with Mus musculus [3] and in the series on Mus musculus [5] was “Toxic” each time. Further, in the series on Mus musculus [2], the outcome was Active. The inhibition entry with Mus musculus [4] and with Mus musculus [6] was “Active” in each case.
